In the array DNA melting data of Ke et al. (doi:10.1101/2024.01.08.574731):

Legend:
[1] = melting temperature; fluorescence melt of hairpins on a sequencing array, two-state fit, raised by 9.35 °C to match UV melts; conditions: sodium 0.088 M
How it was run: (§1)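 Two-state fits, bootstrapped, provided melting temperature and folding enthalpy from Cy3 fluorescence normalised to pre-quench Cy3 and to control constructs. Library hairpins with annealed Cy3 and quencher oligos were imaged on a sequenced MiSeq flow cell in 50 mM Na-HEPES pH 8.0, 25 mM NaCl, at 2.5 °C intervals up to 60 °C. Four replicates were combined with inverse-variance weighting. A 9.35 °C upward shift was applied to fitted temperatures to match UV melts.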

[2] = folding enthalpy; higher = less favourable; fluorescence melt of hairpins on a sequencing array, two-state fit; conditions: sodium 0.088 M
How it was run: as §1

Sequence | Tm [1] | folding enthalpy [2]
GAATGCCGAAAGGCTTTC (((.(((....))).))) | 48 °C | -21.7 kcal/mol
GCCTCTGGAAACAAAGGC ((((.((....)).)))) | 36.1 °C | -26.1 kcal/mol
GATTTGGGAAACTAAATC (((((.(....).))))) | 36.6 °C | -26.6 kcal/mol
GGATGCGAAAGCAAATCC ((((((....)))..))) | 47.1 °C | -21 kcal/mol
GATATTACGAAAGTAATC (((..(((....)))))) | 34.7 °C | -11.6 kcal/mol
GATCTAAATATAGATC ((((((....)))))) | 35.7 °C | -25.9 kcal/mol
CCTACGAAAGTAGG (((((....))))) | 57 °C | -20.4 kcal/mol
GCAACGCGAAAGCCATGC (((..((....))..))) | 29.1 °C | -7.42 kcal/mol
GCCGCGCGAAAGCCGGGC (((..((....))..))) | 68.2 °C | -18.5 kcal/mol
GATCACGTTTGTGATC ((((((....)))))) | 58.5 °C | -40.4 kcal/mol
GCACCCGGAAACGAGCGC ((.(.((....)).).)) | 34.7 °C | -29.2 kcal/mol
GCATCTACGAAAGTATGC (((..(((....)))))) | 34.6 °C | -20.7 kcal/mol
GTATCCGGAAACGAATAC ((((.((....)).)))) | 33.5 °C | -26.5 kcal/mol
GCTCTGCGAAAGCACAGC (((.(((....))).))) | 38.6 °C | -25.6 kcal/mol
GTCGCCCCGAAAGGGGAC (((..(((....)))))) | 40.1 °C | -9.73 kcal/mol
GATCAGGACCCTGATC ((((((....)))))) | 54.4 °C | -39.6 kcal/mol
GATCGGATCTCCGATC ((((((....)))))) | 56.7 °C | -40.4 kcal/mol
GCGAGGCGAAAGCTTTGC ((.(.((....)).).)) | 51.5 °C | -20.3 kcal/mol
GAACAGGGAAACCTGTCC (.(((((....))))).) | 35.1 °C | -16.1 kcal/mol
GATCCGCCTGCGGATC ((((((....)))))) | 69.2 °C | -40.3 kcal/mol
GTGTTGGGAAACCAATAC ((.((((....)))).)) | 45.7 °C | -41.5 kcal/mol
GTAGTGGGAAACTACTAC (((((.(....).))))) | 47.5 °C | -31.7 kcal/mol
GGAAAGCGAAAGCTGTCC (((.(((....))).))) | 53.9 °C | -23.8 kcal/mol

Sequence | Tm [1] | folding enthalpy [2]
GGCGTGGCGAAAGCCGCC (((..(((....)))))) | 66.7 °C | -16.4 kcal/mol
GCCGCCACGAAAGTGGGC (((..(((....)))))) | 54.6 °C | -8.39 kcal/mol
GGTCACGGAAACGTGGCC ((.((((....)))).)) | 64.9 °C | -37.2 kcal/mol
GGTATCCGAAAGGAAACC (((.(((....))).))) | 48.8 °C | -31.9 kcal/mol
GCCACCGAAAGGTCAGGC ((((((....)))..))) | 48.4 °C | -23.1 kcal/mol
GATCCATCGGTGGATC ((((((....)))))) | 50.6 °C | -39.5 kcal/mol
GTACCGGGAAACCGGTAC (((((((....))))))) | 68.3 °C | -29.2 kcal/mol
GCGACCGAAAGGTACGC ((((((....))).))) | 58.1 °C | -23.8 kcal/mol
CGCGTTCGGAAACGAGCG (((..(((....)))))) | 48.5 °C | -19.6 kcal/mol
GGCTCCGAAAGGAACGCC ((((((....)))..))) | 50.5 °C | -21 kcal/mol
GCTAAAACGAAAGTTAGC (((..(((....)))))) | 40.1 °C | -27.8 kcal/mol
GTATTAGGAAACTAATGC (.(((((....))))).) | 34.2 °C | -28.2 kcal/mol
GTGCAACCGAAAGGTCAC (((..(((....)))))) | 40.1 °C | -16.6 kcal/mol
GCCACGCCGAAAGGCGGC (((..(((....)))))) | 48.3 °C | -7.28 kcal/mol
GTCCCACGAAAGTGAGAC (((.(((....))).))) | 49.4 °C | -30.2 kcal/mol
GCGTGTGGAAACACGTGC ((..(((....)))..)) | 63.1 °C | -19.1 kcal/mol
GATCGGCTCCCGATC ((((((...)))))) | 57.8 °C | -38.4 kcal/mol
GTCGACTCGAAAGAGGAC (((..(((....)))))) | 35.6 °C | -16.9 kcal/mol
GTTGGAGGAAACTTCGAC ((.(.((....)).).)) | 34.2 °C | -24.3 kcal/mol
GATCAGCGAAAGCTAATC (((.(((....))).))) | 35.9 °C | -15.7 kcal/mol
GATCGGAGCCCGATC ((((((...)))))) | 53.4 °C | -31.2 kcal/mol
GTTTAAGAAATTAAAC ((((((....)))))) | 32.4 °C | -16.8 kcal/mol
GATCCCATCGGGGATC ((((((....)))))) | 59.9 °C | -31.1 kcal/mol

Sequence | Tm [1] | folding enthalpy [2]
GATCACCTCGGTGATC ((((((....)))))) | 65.4 °C | -37.5 kcal/mol
GATGAGGGAAACCCCATC ((((.((....)).)))) | 41.2 °C | -31.4 kcal/mol
GATCCAGCCCTGGATC ((((((....)))))) | 54.1 °C | -48 kcal/mol
GCACGCCGAAAGGCTTGC (((.(((....))).))) | 58.3 °C | -28.7 kcal/mol
GCTGTTCCGAAAGGAAGC (((..(((....)))))) | 35.1 °C | -14 kcal/mol
GCGGCGAACCGC ((((....)))) | 56.9 °C | -18.9 kcal/mol
GACTGTCCGAAAGGAGTC (((..(((....)))))) | 36.1 °C | -14.6 kcal/mol
GATAGCGAAAGCTATC ((((((....)))))) | 61.3 °C | -33 kcal/mol
GTGGGTGGAAACGTCCAC ((((..(....)..)))) | 46 °C | -18.8 kcal/mol
GCGAGGAATCGC ((((....)))) | 54.6 °C | -20.5 kcal/mol
GCAAGTCGAAAGACCTGC (((.(((....))).))) | 47.9 °C | -29.6 kcal/mol
GCGGACACGAAAGTGCGC (((..(((....)))))) | 55.6 °C | -26.1 kcal/mol
GCGGTGCGAAAGCAGTGC ((..(((....)))..)) | 63.6 °C | -23.5 kcal/mol
GATCGTCGCGACGATC ((((((....)))))) | 67.6 °C | -37.5 kcal/mol
GCAAGGCGAAAGCCCCGC ((..(((....)))..)) | 37 °C | -10.7 kcal/mol
GCAGTGCGAAAGCTATGC (((..((....))..))) | 55.1 °C | -17.1 kcal/mol
GGCGCCCCGAAAGGGGCC (((..(((....)))))) | 58.6 °C | -7.09 kcal/mol
CGCGCTCGGAAACGAGCG (((..(((....)))))) | 67.6 °C | -7.49 kcal/mol
GATCAAACAATTGATC ((((((....)))))) | 37.1 °C | -22.6 kcal/mol
GATCCCAGAGGGGATC ((((((....)))))) | 60.9 °C | -32.2 kcal/mol
GCTCTGCGAAAGCCGCGC ((.(.((....)).).)) | 39.4 °C | -15 kcal/mol
GATCCGTTTTCGGATC ((((((....)))))) | 61.8 °C | -42.2 kcal/mol
CGATCGCGGAAACGCTCG (((..(((....)))))) | 36.8 °C | -15.4 kcal/mol

Sequence | Tm [1] | folding enthalpy [2]
GATCTTAAAGAAGATC ((((((....)))))) | 34.8 °C | -16.8 kcal/mol
GGGGGTACGAAAGTACCC (((..(((....)))))) | 63.4 °C | -8.56 kcal/mol
GTAAACGAAAGTTACTAC ((((((....)))..))) | 34.8 °C | -17.6 kcal/mol
GTCAGCGAAAGCTTGGAC ((((((....)))..))) | 38.2 °C | -13.9 kcal/mol
GGCTTGGGAAACCAGGTC (.(.(((....))).).) | 37 °C | -23.2 kcal/mol
GCCAAGCGAAAGCGGGGC (((..((....))..))) | 68.3 °C | -28.6 kcal/mol
GCACCAGGAAACTGATGC (((.(((....))).))) | 45 °C | -28.6 kcal/mol
GATCGTTGTACGATC ((((((...)))))) | 61.1 °C | -38.8 kcal/mol
GGCCTTGGAAACGAGGCC (((((.(....).))))) | 59.4 °C | -50.7 kcal/mol
GGCATCGGAAACAACGCC (((.(.(....).).))) | 27.4 °C | -9.26 kcal/mol
GATCTCCAAAGAGATC ((((((....)))))) | 52.5 °C | -35.6 kcal/mol
GACCATGGAAACATGGCC (.(((((....))))).) | 46 °C | -15.2 kcal/mol
GATAGCGAAAGCTTCATC ((((((....)))..))) | 28.3 °C | -12 kcal/mol
GCAGTGGGAAACCACCAC (..((((....))))..) | 30.6 °C | -12.2 kcal/mol
GACTGTGGAAACACAGTC (((((((....))))))) | 66.5 °C | -37.5 kcal/mol
GTCTAACGAAAGTTGGAC (((.(((....))).))) | 52 °C | -19.8 kcal/mol
GATCGGGAACCGATC ((((((...)))))) | 68.4 °C | -36 kcal/mol
CGGACGGAAACGTTGCCG ((((((....)))..))) | 37.8 °C | -15.7 kcal/mol
GTTGAGCGAAAGCTAAAC (((.(((....))).))) | 48 °C | -26.5 kcal/mol
GAGAACGAAAGTTCACTC ((((((....)))..))) | 44.3 °C | -17.2 kcal/mol
CGTCCGGAAACGGCGACG ((((((....)))..))) | 46.7 °C | -13.6 kcal/mol
GACTTTGGAAACAAAGTC (((((((....))))))) | 57.8 °C | -44.5 kcal/mol
GCTTCCGAAAGGAATAGC ((((((....)))..))) | 44 °C | -17.8 kcal/mol
